This assay has as its target T1, Phospholipase A2, membrane associated (Homo sapiens, UniProt P14555).
T1 sequence (P14555 whole entry): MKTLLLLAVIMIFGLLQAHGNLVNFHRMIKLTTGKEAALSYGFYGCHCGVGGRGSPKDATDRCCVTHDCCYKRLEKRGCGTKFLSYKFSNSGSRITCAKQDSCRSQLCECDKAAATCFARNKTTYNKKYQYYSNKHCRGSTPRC
Description: Inhibition of sPLA2-IIA (unknown origin)-integrin alphaVbeta3 interaction in human K562 cells pretreated for 30 mins to immobilized sPLA2 before adding cells by phosphatase assay. The procedure, abridged: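 Wells coated with sPLA2-IIA and blocked with BSA were preincubated with compound (10 to 500 μM) for 30 min. Integrin αvβ3-transfected K562 erythroleukemia cells were then added for 1 h at 37 °C, and bound cells were quantified by phosphatase assay. IC50 and maximum inhibition were derived from dose-response experiments.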

The structures appear in SMILES notation.

As to `Cc1nc(NC(=O)c2ccccc2)sc1-c1cc(C(=O)NCC(=O)O)[nH]n1`, the half-inhibitory concentration (IC50) (commonly the concentration that gives 50% inhibition) was 241 µM.

Values taken from BindingDB's records for doi:10.1016/j.bmcl.2012.10.080 (University of California, 2012).
